Source: PubChem
Ecoli WT expand: growth inhibitors of wild-type E. coli, primary screen, strain BW25113, expanded library, OD600 | OD600 absorbance | growth inhibition, % at 100 µM | 98,000 compounds, 0.15% hits | AID 710, 2007;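 active means growth inhibition above about 50% at one test dose, limit read from the data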;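 further: growth measured after 20 h incubation at 37 °C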
BAP1 inh: inhibitors of BAP1 deubiquitinase, primary screen, biochemical, Ub-AMC fluorescence, kinetic; calls only at 20 µM; AID 436, 2006; recombinant BAP1, Ub-AMC hydrolysis fluorescence kinetic; hits give low values; 72,000 compounds, 0.48% hits; Ubiquitin carboxyl-terminal hydrolase BAP1 (Homo sapiens), Q92560;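 active means activity remaining at or below 50% of control, provided the compound also passes the data quality filters; inactive means the rest, including low values that fail the filters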;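 further: 100% = DMSO wells rate and 0% = substrate alone blank rate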
Target sequence (Q92560 whole entry, looked up): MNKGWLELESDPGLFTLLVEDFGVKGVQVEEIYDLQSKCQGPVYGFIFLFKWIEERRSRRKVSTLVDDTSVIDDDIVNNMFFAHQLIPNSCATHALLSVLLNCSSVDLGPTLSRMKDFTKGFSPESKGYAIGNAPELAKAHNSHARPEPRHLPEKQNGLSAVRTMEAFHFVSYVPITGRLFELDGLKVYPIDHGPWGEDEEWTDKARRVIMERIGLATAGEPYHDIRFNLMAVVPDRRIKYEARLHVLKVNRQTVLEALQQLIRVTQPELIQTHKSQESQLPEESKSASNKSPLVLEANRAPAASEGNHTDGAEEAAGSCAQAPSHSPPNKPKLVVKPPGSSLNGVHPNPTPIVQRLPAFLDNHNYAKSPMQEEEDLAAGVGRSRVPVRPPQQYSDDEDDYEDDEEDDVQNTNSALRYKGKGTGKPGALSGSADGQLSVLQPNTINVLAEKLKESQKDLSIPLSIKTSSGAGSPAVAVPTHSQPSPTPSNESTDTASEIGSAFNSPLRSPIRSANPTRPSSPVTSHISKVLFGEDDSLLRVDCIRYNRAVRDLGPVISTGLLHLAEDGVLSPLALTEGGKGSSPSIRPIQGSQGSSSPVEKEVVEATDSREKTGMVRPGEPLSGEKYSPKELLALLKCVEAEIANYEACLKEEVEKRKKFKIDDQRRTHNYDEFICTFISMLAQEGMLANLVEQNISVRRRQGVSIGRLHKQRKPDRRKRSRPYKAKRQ
TNAP act mid DEA: human TNAP enzyme activators, primary screen, biochemical, luminescent, intermediate phosphate acceptor level; 64,000 tested, under 10 active; purified TNAP, CDP-star luminescence, 100 mM DEA, 30 min; hits give high values; scale: 0 levamisole-inhibited, 1 vehicle-only enzyme; activation factor at 20 µM; Alkaline phosphatase, tissue-nonspecific isozyme (Homo sapiens), P05186;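 active means activation factor of at least 2 at 20 µM, relative to controls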
WNV NS2B-NS3 inh: inhibitors of WNV NS2B-NS3 protease, primary screen, biochemical, fluorogenic substrate; Genome polyprotein (West Nile virus), P06935; fluorogenic substrate Ex360/Em465; hits give low values; z-score (concentration not given with the values); 65,000 compounds, 0.18% hits; in the data active means z-score below about -3
tolC growth inh: growth inhibitors of E. coli tolC mutant, primary screen, strain BW25113 ΔtolC::kan, 384-well; OD615; growth inhibition, % at 10 µM (by protocol); 65,000 compounds, 2.2% hits; AID 573, 2007;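 active means growth inhibition at or above a cutoff equal to the mean over every tested compound plus 3 SD, cut at about 60% in these data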;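 further: growth measured after 20 h incubation at 37 °C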
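System: E. coli ΔtolC::kan strain BW25113; Buffer or medium: LB broth supplemented with 50 µg/mL kanamycin; Compound: 10 µM final, single dose; Incubation: bacterial growth with compound for 20 h at 37 °C; Signal: A615 absorbance measurement; Evaluation: growth inhibition in percent.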
Numbers without * were called inactive; i = inactive; nt = no result given; + = active, no number. This is one part of a sample in which hits are shown more often than they occur.

SMILES | Ecoli WT expand | BAP1 inh | TNAP act mid DEA | WNV NS2B-NS3 inh | tolC growth inh
Cn1c(=O)c2c(nc(N3CCNCC3)n2Cc2cccc3ccccc23)n(C)c1=O | 4 | i | 1 | -0.26 | -32
CC1CCCCN1S(=O)(=O)c1ccc(C(=O)Nc2nnc(-c3ccccc3Cl)o2)cc1 (configuration not stated) | 4 | i | 1 | 1.4 | 100*
COc1ccc(CCNC(=O)c2ccncc2)cc1OC | -11 | i | 0.9 | 1.2 | 1
COc1ccc(NS(=O)(=O)c2cc(C)ccc2NC(=O)c2cc(C)oc2C)cc1 | 1 | i | 0.8 | -0.05 | 87*
O=C(Nc1ccc2c(c1)OCO2)c1cnn2cccnc12 | 23 | i | 0.9 | 0.01 | 37
Cc1noc(C)c1S(=O)(=O)Nc1ccc(C(=O)N2CCCCC2)cc1 | -5 | nt | nt | nt | nt
Cc1nn(-c2ccccc2)c2[nH]c(=O)c(CNCc3ccc4c(c3)OCO4)cc12 | 2 | i | 1 | 0.71 | 93*
CC(=O)c1c(C)[nH]c(C(=O)NCc2ccccc2Cl)c1C | 1 | i | 0.9 | -2.3 | -1
Cc1ccccc1OCc1nc2c3c(-c4ccccc4)c(-c4ccccc4)oc3ncn2n1 | nt | i | nt | nt | nt
O=C(Nc1nnc(-c2ccccc2Cl)o1)c1ccc(S(=O)(=O)N2CCCCCC2)cc1 | -3 | i | 1 | -0.09 | 100*
O=C(CCSc1nc(-c2ccco2)cc(C(F)(F)F)n1)N1CCCc2ccccc21 | -17 | i | 0.9 | -1.3 | 77*
CCOC(=O)C1=C(C)NC2=C(C(=O)CCC2)C1c1cccs1 (configuration not stated) | -8 | nt | 1 | 0.58 | 11
Cc1nn(-c2ccccc2)c2sc(C(=O)N3CCOCC3)cc12 | -24 | i | 0.9 | -0.19 | 3
COC(=O)c1ccc(C(=O)OC)c(NC(=O)CSc2cccc[n+]2[O-])c1 | 50* | nt | nt | nt | nt
Cc1ccc2c(CC(=O)OCc3nc(N)nc(Nc4ccccc4C)n3)coc2c1 | 3 | i | 0.9 | -1.4 | 72*
Cc1cc(N2CCN(c3ccccc3)CC2)nc(-c2ccccc2O)n1 | -11 | nt | nt | nt | nt
CC1CCCCN1S(=O)(=O)c1ccc(C(=O)Nc2sccc2C(N)=O)cc1 (configuration not stated) | -6 | nt | nt | nt | nt
COc1cc(NC(=O)c2cc(CC(C)C)on2)c(OC)cc1Cl | -2 | i | 0.8 | 0.82 | 68*
CCCCOc1ccccc1Cn1c(=O)oc2ccc(C)cc21 | -1 | nt | nt | -0.28 | 70*
COC(=O)c1[nH]c2ccccc2c1NC(=O)CN1CCN(C/C=C/c2ccccc2)CC1 | -1 | i | 0.9 | -0.85 | 44
CCOC(=O)C1NN=C(C(=O)c2ccc(OC)cc2)C1c1ccccc1 (configuration not stated) | nt | i | nt | nt | nt
CCn1c(N2CCN(C(=O)C34CC5CC(CC(C5)C3)C4)CC2)nc2ccccc21 | -2 | i | 0.9 | 0.39 | 65*
Cc1cccc(C(C)Nc2ccc([N+](=O)[O-])cn2)c1 (configuration not stated) | 17 | nt | nt | nt | nt
Cc1ccc(NC(=O)C2CCN(S(=O)(=O)c3cccc4nonc34)CC2)nc1 | 4 | i | 0.9 | -4.8* | -11
COc1ccccc1Cc1nc(-c2ccc(Br)o2)no1 | 6 | i | 0.9 | -0.65 | 61*
SMILES | Ecoli WT expand | BAP1 inh | TNAP act mid DEA | WNV NS2B-NS3 inh | tolC growth inh
COc1ccc2[nH]c3c(NCCN(C(C)C)C(C)C)ncnc3c2c1 | 12 | nt | 1 | 0.86 | -6
O=C(Nc1cccc2ncccc12)c1cccnc1 | -9 | i | 0.9 | -0.54 | -7
COc1ccc(C(=O)Nc2nnc(Cc3cccs3)s2)cc1OC | -8 | i | 0.9 | -0.57 | 12
CN1CCc2c(cc(O)c(O)c2Cl)C(c2cccc(Cl)c2)C1 (configuration not stated) | nt | i | nt | nt | nt
Cc1csc(SCC(=O)Nc2nc3ccccc3s2)n1 | 24 | i | 0.9 | -1.8 | 26
CCOC(=O)c1sc(NC(=O)c2ccc(OC)cc2)nc1-c1ccccc1 | nt | i | nt | nt | nt
CSc1nc(N2CCOCC2)c2c3c(sc2n1)CCCC3 | -2 | i | 0.9 | 0.7 | 96*
COc1cc(C2C(C(=O)c3ccc(C)o3)=C(O)C(=O)N2c2cc(C)on2)cc(Br)c1O (configuration not stated) | -8 | i | 0.8 | 0.15 | 65*
COc1ccc(Cn2nnnc2CN(Cc2cc3ccc(C)cc3[nH]c2=O)C2CCCC2)cc1 | -12 | i | 0.9 | -0.91 | 6
C=CCn1cnc2c(c1=O)c1nc3ccccc3nc1n2-c1ccc(Cl)cc1 | nt | i | 1 | 0.14 | 0
CC(C)OCCCNc1ncnc2c1[nH]c1ccccc12 | 16 | nt | 0.9 | -0.34 | 100*
Cc1cc(N2CCN(c3nc4ccccc4s3)CC2)n2ncnc2n1 | 0 | i | 1 | 0.46 | -9
CCCOc1ccc(C2NC(=O)NC(C)=C2C(=O)OCC(C)C)cc1 (configuration not stated) | nt | i | nt | nt | nt
Cc1ccc(N2C(=O)C(N3C(=O)c4cccc([N+](=O)[O-])c4C3=O)C2c2ccc(F)cc2)cc1F (configuration not stated) | nt | i | nt | nt | nt
Brc1ccc(CSc2nnc(-c3cnccn3)n2Cc2ccco2)cc1 | -6 | i | 0.9 | -0.16 | 64*
Cc1cc(Nc2ccccc2)n(-c2nc3ccccc3[nH]2)n1 | -10 | i | 1.2 | 2.1 | 95*
CC(=O)c1sc(Nc2nc3ccc(F)cc3s2)nc1C | -4 | i | 1 | -1.6 | 60
O=C(Nc1ccccn1)C1CCN(S(=O)(=O)c2cccc3nonc23)CC1 | -4 | i | 0.9 | 1.4 | -16
Oc1ccc(-c2[nH]ncc2-c2ccc(Cl)cc2)c(O)c1 | 30 | i | 1 | -0.15 | 100*
CS(=O)(=O)N(c1ccc(Cl)cc1)C1CCS(=O)(=O)C1 (configuration not stated) | nt | i | nt | nt | nt
CCc1cccc2c(C#N)cn(CC(=O)NCc3ccco3)c12 | -1 | i | 1 | -3.9* | 1
O=C1c2ccccc2NC(c2ccco2)N1O (configuration not stated) | 9 | i | 0.9 | 0.17 | -16
CCOC(=O)c1cccc(NC(=O)c2cc3sccc3n2C)c1 | -11 | nt | 0.9 | -0.19 | 73*
C[C@H]1CC2C3CCC4=CC(=O)C=C[C@]4(C)[C@@]3(Cl)[C@@H](O)C[C@]2(C)[C@@]1(O)C(=O)CO (some centres not stated) | nt | i | nt | nt | nt
COC(=O)C1=C(C)N(C)C(C)=C(C(=O)OC)C1c1ccc(F)c(Br)c1 | 6 | i | 0.9 | -1.2 | 73*
Cc1noc(C)c1S(=O)(=O)Nc1ccc(C(=O)NC2CCCCC2)cc1 | 4 | i | 0.9 | -0.93 | 13
CCOC(=O)c1sc2c(c1C)C(c1cccs1)C1=C(CCCC1=O)N2 (configuration not stated) | -7 | i | 0.9 | 0.71 | 80*
Cc1cc2nc3c(=O)c(=O)c3nc2cc1C | nt | i | nt | nt | nt
Nc1nc(Nc2ccc(Cl)cc2)nc2ccccc12 | 93* | nt | nt | nt | nt
CCCNC(=O)c1c[nH]c2ccc(S(=O)(=O)N(C)c3ccc(OCC)cc3)cc2c1=O | 1 | i | 0.9 | -0.12 | 37
